# From ChEMBL document CHEMBL1135248, “Synthesis and evaluation of pseudopeptide analogues of a specific CXCR4 inhibitor, T140: the insertion of an (E)-alkene dipeptide isostere into the betaII'-turn moiety” (Bioorg Med Chem Lett, 2002)
# Where “and” joins values, the source holds several entries; their conditions need not be identical. Identical values can stand only once.
# How the values were obtained:
# [1] = tested on: MT4; experiment: Anti-HIV activity based on the protection against HIV-induced cytopathogenicity in MT-4 cells using MTT method; assay type: functional, cell-based, Homo sapiens
# In short: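 MT-4 cells challenged with the X4 strain HIV-1 IIIB. Protection from virus-induced cytopathogenicity was read by the MTT method, and EC50 was derived. Values are the mean of at least three experiments.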
# [2] = target: T1, C-X-C chemokine receptor type 4 (Homo sapiens, UniProt P61073); experiment: (§1) Inhibitory activity based on the inhibition of [Ca2+] mobilization induced by human SDF-1alpha stimulation through CXCR4
# In short: (§2)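 CHO cells transfected with CXCR4 were loaded with Fura-2-AM for 1–2 h and then pretreated with analogue. Recombinant human SDF-1α was added 3 min later. [Ca2+]i rise was measured spectrofluorometrically by a modified Fura-2 method, and IC50 was derived from inhibition of mobilization. Values are the mean of two experiments.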
# [3] = target: T1, C-X-C chemokine receptor type 4; experiment: as §1; in short: as §2; remark: listed apart in the source
# [4] = Selectivity index (SI) is determined as the ratio of CC50/EC50; assay type: functional
# In short: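 Ratio of CC50 to EC50, both taken from MTT read-outs in MT-4 cells: mock-infected cells for CC50 and HIV-1 IIIB-infected cells for EC50. Each value is the mean of at least three experiments.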
# [5] = tested on: MT4; experiment: Cytotoxicity based on the reduction of the viability of mock-infected MT-4 cells using the MTT method; assay type: functional, Homo sapiens
# In short: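 Mock-infected MT-4 cells were exposed to compound. Loss of viability was read by the MTT method, and CC50 was derived. Values are the mean of at least three experiments.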
# T1 sequence (P61073 whole entry): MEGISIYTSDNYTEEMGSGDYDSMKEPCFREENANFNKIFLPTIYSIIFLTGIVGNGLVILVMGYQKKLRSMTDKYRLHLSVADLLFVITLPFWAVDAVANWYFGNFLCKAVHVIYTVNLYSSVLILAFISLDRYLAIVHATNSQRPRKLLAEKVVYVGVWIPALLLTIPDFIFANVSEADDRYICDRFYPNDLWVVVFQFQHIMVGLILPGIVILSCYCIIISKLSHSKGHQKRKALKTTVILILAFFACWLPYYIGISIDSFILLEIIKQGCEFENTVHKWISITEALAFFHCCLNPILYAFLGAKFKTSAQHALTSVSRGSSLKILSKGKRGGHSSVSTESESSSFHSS
structure (smiles),measurement,setting,value
C[C@H]1/C=C\[C@@H](CCCCN)NC(=O)[C@H](CCCCN)NC(=O)[C@H](CCCN=C(N)N)NC(=O)[C@H](Cc2ccc(O)cc2)NC(=O)[C@@H](NC(=O)[C@H](CSCc2ccccc2)NC(=O)[C@H](CCCN=C(N)N)NC(=O)[C@@H](N)CCCN=C(N)N)CSSC[C@@H](C(=O)N[C@@H](CCCN=C(N)N)C(N)=O)NC(=O)[C@H](CCCNC(N)=O)NC(=O)[C@H](CCCN=C(N)N)NC(=O)[C@H](Cc2ccc(O)cc2)NC1=O [listing 1 of 2 here],EC50,"[1]; Homo sapiens, MT4",67 nM
same,EC50,[1]; mt4,45 nM
same,IC50,[2],36 nM
C[C@H]1/C=C\[C@@H](CCCCN)NC(=O)[C@H](CCCCN)NC(=O)[C@H](CCCN=C(N)N)NC(=O)[C@H](Cc2ccc(O)cc2)NC(=O)[C@@H](NC(=O)[C@H](Cc2c[nH]c3ccccc23)NC(=O)[C@H](CCCN=C(N)N)NC(=O)[C@@H](N)CCCN=C(N)N)CSSC[C@@H](C(=O)N[C@@H](CCCN=C(N)N)C(N)=O)NC(=O)[C@H](CCCNC(N)=O)NC(=O)[C@H](CCCN=C(N)N)NC(=O)[C@H](Cc2ccc(O)cc2)NC1=O [listing 1 of 2 here],IC50,[3],5 nM
same,EC50,"[1]; Homo sapiens, MT4",3.7 nM
same,EC50,[1]; mt4,2.9 nM
C[C@H]1/C=C\[C@@H](CCCCN)NC(=O)[C@H](CCCCN)NC(=O)[C@@H](CCCN=C(N)N)NC(=O)[C@H](Cc2ccc(O)cc2)NC(=O)[C@@H](NC(=O)[C@H](CSCc2ccccc2)NC(=O)[C@H](CCCN=C(N)N)NC(=O)[C@@H](N)CCCN=C(N)N)CSSC[C@@H](C(=O)N[C@@H](CCCN=C(N)N)C(N)=O)NC(=O)C(CCCNC(N)=O)NC(=O)[C@@H](CCCN=C(N)N)NC(=O)[C@H](Cc2ccc(O)cc2)NC1=O (stereo partly drawn),SI,[4],810 and 1300
C[C@H]1/C=C\[C@@H](CCCCN)NC(=O)[C@H](CCCCN)NC(=O)[C@H](CCCN=C(N)N)NC(=O)[C@H](Cc2ccc(O)cc2)NC(=O)[C@@H](NC(=O)[C@H](Cc2ccc3ccccc3c2)NC(=O)[C@H](CCCN=C(N)N)NC(=O)[C@@H](N)CCCN=C(N)N)CSSC[C@@H](C(=O)N[C@@H](CCCN=C(N)N)C(N)=O)NC(=O)[C@H](CCCNC(N)=O)NC(=O)[C@H](CCCN=C(N)N)NC(=O)[C@H](Cc2ccc(O)cc2)NC1=O,CC50,[5],58000 nM
same,CC50,"[5]; Homo sapiens, MT4",57000 nM
C[C@H]1/C=C\[C@@H](CCCCN)NC(=O)[C@H](CCCCN)NC(=O)[C@@H](CCCN=C(N)N)NC(=O)[C@H](Cc2ccc(O)cc2)NC(=O)[C@@H](NC(=O)[C@H](Cc2c[nH]c3ccccc23)NC(=O)[C@H](CCCN=C(N)N)NC(=O)[C@@H](N)CCCN=C(N)N)CSSC[C@@H](C(=O)N[C@@H](CCCN=C(N)N)C(N)=O)NC(=O)C(CCCNC(N)=O)NC(=O)[C@@H](CCCN=C(N)N)NC(=O)[C@H](Cc2ccc(O)cc2)NC1=O (stereo partly drawn),SI,[4],15000 and 20000
Nc1ccn([C@H]2CC[C@@H](CO)O2)c(=O)n1 [ZALCITABINE],CC50,"[5]; Homo sapiens, MT4",48000 nM
same,EC50,"[1]; Homo sapiens, MT4",33 nM
same,SI,[4],1500
C[C@H]1/C=C\[C@@H](CCCCN)NC(=O)[C@H](CCCCN)NC(=O)[C@@H](CCCN=C(N)N)NC(=O)[C@H](Cc2ccc(O)cc2)NC(=O)[C@@H](NC(=O)[C@H](Cc2ccc3ccccc3c2)NC(=O)[C@H](CCCN=C(N)N)NC(=O)[C@@H](N)CCCN=C(N)N)CSSC[C@@H](C(=O)N[C@@H](CCCN=C(N)N)C(=O)O)NC(=O)C(CCCNC(N)=O)NC(=O)[C@@H](CCCN=C(N)N)NC(=O)[C@H](Cc2ccc(O)cc2)NC1=O (stereo partly drawn),SI,[4],> 220000 and 140000
Cc1cn([C@H]2C[C@H](N=[N+]=[N-])[C@@H](CO)O2)c(=O)[nH]c1=O [ZIDOVUDINE],CC50,"[5]; Homo sapiens, MT4",12000 nM
same,EC50,"[1]; Homo sapiens, MT4",0.3 nM
same,SI,[4],35000
C[C@H]1/C=C\[C@@H](CCCCN)NC(=O)[C@H](CCCCN)NC(=O)[C@H](CCCN=C(N)N)NC(=O)[C@H](Cc2ccc(O)cc2)NC(=O)[C@@H](NC(=O)[C@H](Cc2c[nH]c3ccccc23)NC(=O)[C@H](CCCN=C(N)N)NC(=O)[C@@H](N)CCCN=C(N)N)CSSC[C@@H](C(=O)N[C@@H](CCCN=C(N)N)C(N)=O)NC(=O)[C@H](CCCNC(N)=O)NC(=O)[C@H](CCCN=C(N)N)NC(=O)[C@H](Cc2ccc(O)cc2)NC1=O [listing 2 of 2 here],CC50,[5],58000 nM
same,CC50,"[5]; Homo sapiens, MT4",56000 nM
C[C@H]1/C=C\[C@@H](CCCCN)NC(=O)[C@H](CCCCN)NC(=O)[C@H](CCCNC(=N)N)NC(=O)[C@H](Cc2ccc(O)cc2)NC(=O)[C@@H](NC(=O)[C@H](Cc2ccc3ccccc3c2)NC(=O)[C@H](CCCNC(=N)N)NC(=O)[C@@H](N)CCCN=C(N)N)CSSC[C@@H](C(=O)N[C@@H](CCCNC(=N)N)C(=O)O)NC(=O)[C@H](CCCNC(N)=O)NC(=O)[C@H](CCCNC(=N)N)NC(=O)[C@H](Cc2ccc(O)cc2)NC1=O,IC50,[3],6.9 nM
same,IC50,[2],7.3 nM
C[C@H]1/C=C\[C@@H](CCCCN)NC(=O)[C@H](CCCCN)NC(=O)[C@H](CCCN=C(N)N)NC(=O)[C@H](Cc2ccc(O)cc2)NC(=O)[C@@H](NC(=O)[C@H](CSC23C[C@H]4C[C@@H](C2)C[C@@H](C3)C4)NC(=O)[C@H](CCCN=C(N)N)NC(=O)[C@@H](N)CCCN=C(N)N)CSSC[C@@H](C(=O)N[C@@H](CCCN=C(N)N)C(N)=O)NC(=O)[C@H](CCCNC(N)=O)NC(=O)[C@H](CCCN=C(N)N)NC(=O)[C@H](Cc2ccc(O)cc2)NC1=O [listing 1 of 2 here],EC50,[1]; mt4,7.1 nM and 17 nM
same,IC50,[2],170 nM
C[C@H]1/C=C\[C@@H](CCCCN)NC(=O)[C@H](CCCCN)NC(=O)[C@H](CCCN=C(N)N)NC(=O)[C@H](Cc2ccc(O)cc2)NC(=O)[C@@H](NC(=O)[C@H](Cc2ccc3ccccc3c2)NC(=O)[C@H](CCCN=C(N)N)NC(=O)[C@@H](N)CCCN=C(N)N)CSSC[C@@H](C(=O)N[C@@H](CCCN=C(N)N)C(=O)O)NC(=O)[C@H](CCCNC(N)=O)NC(=O)[C@H](CCCN=C(N)N)NC(=O)[C@H](Cc2ccc(O)cc2)NC1=O [listing 1 of 2 here],EC50,[1]; mt4,< 0.3 nM and 1.9 nM
C[C@H]1/C=C\[C@@H](CCCCN)NC(=O)[C@H](CCCCN)NC(=O)[C@H](CCCN=C(N)N)NC(=O)[C@H](Cc2ccc(O)cc2)NC(=O)[C@@H](NC(=O)[C@H](CSC23C[C@H]4C[C@@H](C2)C[C@@H](C3)C4)NC(=O)[C@H](CCCN=C(N)N)NC(=O)[C@@H](N)CCCN=C(N)N)CSSC[C@@H](C(=O)N[C@@H](CCCN=C(N)N)C(N)=O)NC(=O)[C@H](CCCNC(N)=O)NC(=O)[C@H](CCCN=C(N)N)NC(=O)[C@H](Cc2ccc(O)cc2)NC1=O [listing 2 of 2 here],CC50,[5],57000 nM
same,CC50,"[5]; Homo sapiens, MT4",49000 nM
C[C@H]1/C=C\[C@@H](CCCCN)NC(=O)[C@H](CCCCN)NC(=O)[C@H](CCCN=C(N)N)NC(=O)[C@H](Cc2ccc(O)cc2)NC(=O)[C@@H](NC(=O)[C@H](Cc2ccc3ccccc3c2)NC(=O)[C@H](CCCN=C(N)N)NC(=O)[C@@H](N)CCCN=C(N)N)CSSC[C@@H](C(=O)N[C@@H](CCCN=C(N)N)C(=O)O)NC(=O)[C@H](CCCNC(N)=O)NC(=O)[C@H](CCCN=C(N)N)NC(=O)[C@H](Cc2ccc(O)cc2)NC1=O [listing 2 of 2 here],CC50,[5],67000 nM and 270000 nM
C[C@H]1/C=C\[C@@H](CCCCN)NC(=O)[C@H](CCCCN)NC(=O)[C@@H](CCCN=C(N)N)NC(=O)[C@H](Cc2ccc(O)cc2)NC(=O)[C@@H](NC(=O)[C@H](Cc2c[nH]c3ccccc23)NC(=O)[C@H](CCCN=C(N)N)NC(=O)[C@@H](N)CCCN=C(N)N)CSSC[C@@H](C(=O)N[C@@H](CCCN=C(N)N)C(=O)O)NC(=O)C(CCCNC(N)=O)NC(=O)[C@@H](CCCN=C(N)N)NC(=O)[C@H](Cc2ccc(O)cc2)NC1=O (stereo partly drawn),SI,[4],> 78000
C[C@H]1/C=C\[C@@H](CCCCN)NC(=O)[C@H](CCCCN)NC(=O)[C@H](CCCN=C(N)N)NC(=O)[C@H](Cc2ccc(O)cc2)NC(=O)[C@@H](NC(=O)[C@H](Cc2c[nH]c3ccccc23)NC(=O)[C@H](CCCN=C(N)N)NC(=O)[C@@H](N)CCCN=C(N)N)CSSC[C@@H](C(=O)N[C@@H](CCCN=C(N)N)C(=O)O)NC(=O)[C@H](CCCNC(N)=O)NC(=O)[C@H](CCCN=C(N)N)NC(=O)[C@H](Cc2ccc(O)cc2)NC1=O,CC50,"[5]; Homo sapiens, MT4",100000 nM
C[C@H]1/C=C\[C@@H](CCCCN)NC(=O)[C@H](CCCCN)NC(=O)[C@@H](CCCN=C(N)N)NC(=O)[C@H](Cc2ccc(O)cc2)NC(=O)[C@@H](NC(=O)[C@H](CSC23C[C@H]4C[C@@H](C2)C[C@@H](C3)C4)NC(=O)[C@H](CCCN=C(N)N)NC(=O)[C@@H](N)CCCN=C(N)N)CSSC[C@@H](C(=O)N[C@@H](CCCN=C(N)N)C(N)=O)NC(=O)C(CCCNC(N)=O)NC(=O)[C@@H](CCCN=C(N)N)NC(=O)[C@H](Cc2ccc(O)cc2)NC1=O (stereo partly drawn),SI,[4],6900 and 3300
C[C@H]1/C=C\[C@@H](CCCCN)NC(=O)[C@H](CCCCN)NC(=O)[C@@H](CCCN=C(N)N)NC(=O)[C@H](Cc2ccc(O)cc2)NC(=O)[C@@H](NC(=O)[C@H](Cc2ccc3ccccc3c2)NC(=O)[C@H](CCCN=C(N)N)NC(=O)[C@@H](N)CCCN=C(N)N)CSSC[C@@H](C(=O)N[C@@H](CCCN=C(N)N)C(N)=O)NC(=O)C(CCCNC(N)=O)NC(=O)[C@@H](CCCN=C(N)N)NC(=O)[C@H](Cc2ccc(O)cc2)NC1=O (stereo partly drawn),SI,[4],12000 and 31000
C[C@H]1/C=C\[C@@H](CCCCN)NC(=O)[C@H](CCCCN)NC(=O)[C@H](CCCN=C(N)N)NC(=O)[C@H](Cc2ccc(O)cc2)NC(=O)[C@@H](NC(=O)[C@H](CSCc2ccccc2)NC(=O)[C@H](CCCN=C(N)N)NC(=O)[C@@H](N)CCCN=C(N)N)CSSC[C@@H](C(=O)N[C@@H](CCCN=C(N)N)C(N)=O)NC(=O)[C@H](CCCNC(N)=O)NC(=O)[C@H](CCCN=C(N)N)NC(=O)[C@H](Cc2ccc(O)cc2)NC1=O [listing 2 of 2 here],CC50,[5],59000 nM
same,CC50,"[5]; Homo sapiens, MT4",54000 nM
